Screens from PubChem BioAssay.
A selection: hits, their analogues and other compounds. The true share with any hit is near 5.8%.
T cruzi growth – T. cruzi proliferation inhibition | T. cruzi beta-gal in NIH3T3, GalScreen luminescence, 90 h | inhibition, % at 8.34 µM | 5.9% of 77,000 active | AID 624255;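 active = mean inhibition above about 93%, with at least 55% of replicates each passing it, limit read from the data, passing the limit was not always enough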
Pf Dd2 inh – inhibitors of Plasmodium falciparum Dd2 growth | P. falciparum Dd2 growth, SYBR Green, 72 h; hits give low values | activity change, % at 10 µM | 2.3% of 94,000 active; in the data active = activity change below about -80%
IDH1 R132H inh – blocks human IDH1 R132H reductase activity; inhibition, % at 10 µM; diaphorase/resazurin fluorescence, 60 min; 0.18% of 70,000 active; in the data active = inhibition above about 34%;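 note: 0% = DMSO and 100% = no enzyme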
Target sequence (O75874 whole entry R132H): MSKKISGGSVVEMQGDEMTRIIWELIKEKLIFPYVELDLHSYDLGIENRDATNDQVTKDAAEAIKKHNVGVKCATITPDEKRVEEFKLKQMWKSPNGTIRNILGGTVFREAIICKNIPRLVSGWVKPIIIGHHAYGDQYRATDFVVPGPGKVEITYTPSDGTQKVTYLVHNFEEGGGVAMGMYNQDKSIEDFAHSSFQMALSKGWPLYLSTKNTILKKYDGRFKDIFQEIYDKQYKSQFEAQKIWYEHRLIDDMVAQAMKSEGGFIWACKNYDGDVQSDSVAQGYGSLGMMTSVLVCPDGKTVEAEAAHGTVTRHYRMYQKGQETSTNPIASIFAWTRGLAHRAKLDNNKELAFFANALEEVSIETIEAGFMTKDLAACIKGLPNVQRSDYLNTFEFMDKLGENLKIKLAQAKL
KDM4C inh – blocks human GASC-1 (KDM4C) demethylase activity | GST-KDM4C 2-372, H3K9me3 peptide, LANCE TR-FRET | inhibition, % at 12.5 µM | 0.15% of 96,000 active;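 active = mean replicate inhibition above about 25%, with at least 55% of replicates also reaching it, limit read from the data, passing the limit was not always enough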
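reagent = H3K9me3 peptide substrate, Fe(II), 2-oxoglutarate | system = GST-tagged GASC-1 (JMJD2C) catalytic fragment, aa 2-372 | amount = enzyme final amount 10 nM | read-out = Fall in 671/618 emission ratio as inhibition | medium = HEPES buffer, pH 7.5, plus ascorbate | schedule = 30 min reaction, 60 min detection, RT | measured by = LANCE TR-FRET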
Active calls of the source: *; x = no result given; ! = a repeat was not active.

SMILES | T cruzi growth | Pf Dd2 inh | IDH1 R132H inh | KDM4C inh
Cc1ccc(S(=O)(=O)Nc2ccc3c(c2)CC(=O)N([C@@H](C)CO)C[C@@H](C)[C@@H](CN(C)Cc2ccc(C(=O)Nc4ccccc4N)cc2)O3)cc1 | 67 | -88* | 0 | -2
CN(C)C(=O)C[C@@H]1C[C@@H]2c3cc(NC(=O)Nc4ccccc4F)ccc3O[C@@H]2[C@@H](CO)O1 | 3 | 13 | 39* | 36*
COc1ccc(NC(=O)N2CCCCN3[C@H](C2)[C@H](c2ccc(C4=CCCC4)cc2)[C@@H]3CO)cc1 | 48 | -24 | x | x
CCN1CCCC1CNC(=O)C(NC(=O)c1ccc(C23CC4CC(CC(C4)C2)C3)cc1)C(C)C (centres undefined) | x | x | 0 | x
CN1c2ccc(-c3cccc(C#N)c3)cc2[C@@H]2[C@@H](CCN2S(=O)(=O)c2ccccc2F)[C@H]1CO | 46 | -57 | x | 0
Cc1ccc(C(=O)O)cc1S(=O)(=O)N(CCO)CCO | x | x | 0 | x
COc1ccc(NC(=O)COc2ccc(CO)cc2OC)cc1 | x | x | 0 | x
C[C@H]1CN([C@@H](C)CO)C(=O)c2ccccc2-c2ccccc2CO[C@@H]1CN(C)C(=O)Nc1ccc(-c2ccccc2)cc1 | x | -86* | x | -2
C[C@@H]1CN([C@@H](C)CO)C(=O)c2cc(NC(=O)C3CCCCC3)ccc2O[C@@H](C)CCCCO[C@@H]1CN(C)C(=O)Nc1ccc2c(c1)OCO2 | 44 | -83* | x | -1
C[C@@H]1CN([C@@H](C)CO)C(=O)Cc2cc(NC(=O)Nc3ccc(F)cc3)ccc2O[C@H]1CN(C)Cc1ccncc1 | 68 | 8 | 34* | 1
COC(=O)CCCCCCC(=O)N/N=C/[C@@H](O)[C@@H](O)[C@H](O)[C@H](O)CO | x | x | 0 | x
COC(=O)COc1cccc(NC(=O)c2ccc(-c3ccccc3)cc2)c1 | x | x | 0 | x
Cc1noc(C)c1S(=O)(=O)N(C)C[C@H]1OCCCC[C@H](C)Oc2ccc(NC(=O)Nc3ccc(C(F)(F)F)cc3)cc2C(=O)N([C@H](C)CO)C[C@@H]1C | 102* | -10 | x | 1
C[C@@H]1CN([C@H](C)CO)S(=O)(=O)c2ccc(-c3cccc(F)c3)cc2O[C@H]1CN(C)C(=O)c1cccc(F)c1 | 83 | -57 | -15 | -1
C[C@H](CO)N1C[C@H](C)[C@@H](CN(C)C(=O)Nc2ccc3c(c2)OCO3)Oc2ccc(NC(=O)Nc3ccc(C(F)(F)F)cc3)cc2CC1=O | x | -93* | x | -2
O=C(O)C1CC=CCC1C(=O)Nc1ccc(Cc2ccncc2)cc1 (centres undefined) | x | x | 0 | x
CC(=O)N(C)C[C@H]1Oc2cc(C#Cc3cccc(F)c3)ccc2S(=O)(=O)N([C@H](C)CO)C[C@@H]1C | 64 | -31 | 0 | -3
Cc1ccc(S(=O)(=O)Nc2ccc3c(c2)C(=O)N([C@@H](C)CO)C[C@@H](C)[C@@H](CN(C)Cc2ccc(C(F)(F)F)cc2)OCCCC[C@H](C)O3)cc1 | x | -81* | 1 | 0
CN(C)CCC(C)(O)Cc1ccccc1 (centres undefined) | x | x | 0 | x
CC1=C(C(=O)OC(C)C)C(c2ccccc2[N+](=O)[O-])n2ncnc2N1 (centres undefined) | x | x | 0 | x
NC(=O)CSc1nnc(-c2ccccc2O)n1-c1ccccc1 | x | x | 0 | x
C[C@H]1CN([C@@H](C)CO)S(=O)(=O)c2ccc(C#Cc3ccccn3)cc2O[C@H]1CN(C)C | x | 5 | -8 | 1
Nc1cccc(-c2nnc(SCC(=O)Nc3cccc(Cl)c3)n2-c2ccccc2)c1 | x | x | 0 | x
OC[C@@H]1Nc2ccc(C#Cc3cccc(F)c3)cc2[C@@H]2NCC[C@H]12 | x | -91* | x | 2
C[C@@H]1CCCCO[C@H](CN(C)Cc2ccc(C(=O)Nc3ccccc3N)cc2)[C@@H](C)CN([C@@H](C)CO)C(=O)c2cc(NS(=O)(=O)c3ccc(Cl)cc3)ccc2O1 | 81 | -85* | x | -1
SMILES | T cruzi growth | Pf Dd2 inh | IDH1 R132H inh | KDM4C inh
C[C@@H]1CCCCO[C@H](CN(C)Cc2ccc(C(F)(F)F)cc2)[C@@H](C)CN([C@@H](C)CO)C(=O)c2cc(NC(=O)Nc3ccccc3)ccc2O1 | 70 | -82* | x | 0
C[C@H](NC(=O)N(C)C[C@H]1OCc2ccccc2-c2c(n(C)c3ccccc23)C(=O)N([C@@H](C)CO)C[C@@H]1C)c1ccccc1 | 91 | -81* | x | -1
C[C@@H]1CCCCO[C@@H](CN(C)Cc2ccc3c(c2)OCO3)[C@H](C)CN([C@@H](C)CO)C(=O)c2cc(N(C)C)ccc2O1 | 102*! | 25 | x | x
CCOc1ccc(NC(=O)Cn2cnc3scc(-c4ccc(C)cc4)c3c2=O)cc1 | x | x | 0 | x
COc1cc(C(F)(F)F)cc(C(F)(F)F)c1C(=O)N1CCC(C(=O)c2ccc(Cl)cc2)CC1 | x | x | -1 | x
C[C@@H]1CN([C@@H](C)CO)C(=O)c2cc(NC(=O)C3CCCCC3)ccc2O[C@@H](C)CCCCO[C@@H]1CN(C)S(=O)(=O)c1ccc(F)cc1 | 36 | -82* | -11 | -1
C[C@@H]1CCCCO[C@H](CN(C)C(=O)Nc2ccc(C(F)(F)F)cc2)[C@H](C)CN([C@H](C)CO)C(=O)c2cc(NS(=O)(=O)c3ccccc3)ccc2O1 | 98 | -86* | x | 0
N#C[C@@H]1[C@H](c2ccc(C#Cc3ccc(F)cc3)cc2)[C@@H](CO)N1C(=O)Nc1ccc(F)cc1 | 90 | -47 | x | -2
COc1ccc2c3c(n(C)c2c1)[C@H](CO)N(Cc1ccc2c(c1)OCO2)CC31CN(C(=O)c2ccc3c(c2)OCO3)C1 | x | -88* | x | -1
CCc1ccc(OCC(=O)Nc2sc3c(c2C(N)=O)CCCC3)c(Br)c1 | x | x | 0 | x
Cc1cc(C(=O)Nc2cccc3c2O[C@@H](CN(C)Cc2ccc(C(=O)Nc4ccccc4N)cc2)[C@H](C)CN([C@H](C)CO)C3=O)n(C)n1 | 98 | -92* | 0 | 16
COc1ccc(C#Cc2ccc([C@@H]3[C@H]4CN(Cc5ccccc5F)CCCCN4[C@H]3CO)cc2)cc1 | 54 | -51 | x | -2
CNC[C@H]1Oc2ncc(C#Cc3cccc(OC)c3)cc2C(=O)N([C@H](C)CO)C[C@H]1C | 76 | -83* | -1 | -3
N#Cc1cccc(-c2ccc(C3[C@@H]4CN(S(=O)(=O)c5ccc(F)cc5)C[C@H]3N4)cc2)c1 (some centres undefined) | x | -72 | x | 34*!
COc1ccc(NC(=O)Nc2ccc3c(c2)C(=O)N([C@H](C)CO)C[C@@H](C)[C@H](CN(C)S(=O)(=O)c2ccc(F)cc2)OCCCC[C@@H](C)O3)cc1 | 118 | -82* | 5 | -2
COc1ccc2c3c(n(C)c2c1)[C@H](CO)N(CC1CC1)CC31CCN(C(=O)CC2CC2)CC1 | x | 44 | x | x
C[C@@H]1CN([C@@H](C)CO)C(=O)c2cc(NC(=O)Nc3cccc4ccccc34)ccc2O[C@@H](C)CCCCO[C@@H]1CN(C)S(=O)(=O)c1cccs1 | -8 | -90* | 1 | 0
